Broadly, the inhibition is the drop in the measured response relative to a control, in per cent. As a reminder, the IC50 is the concentration that gives 50% inhibition. High values mean weaker potency, low ones greater potency.

For eight compounds, inhibition, IC50 and Activity results are on record in ChEMBL document CHEMBL3352470, “New ent-kauranes from the fruits of Annona glabra and their inhibitory nitric oxide production in LPS-stimulated RAW264.7 macrophages” (Bioorg Med Chem Lett, 2015).

Data set [1] relates to RAW264.7. As to the kind of experiment: Inhibition of LPS-induced nitric oxide production in mouse RAW264.7 cells at 30 uM after 24 hrs by Griess assay relative to vehicle-treated control. The note with it: RAW264.7, 24 h. The class given is functional. In outline:
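RAW 264.7 cells were seeded at 5×10^5 cells/mL. After 3 h they were pretreated with compound at 3, 10 and 30 µM, then 1 µg/mL LPS was added for 24 h. Supernatant nitrite was measured by the Griess reaction. Controls were unstimulated cells, LPS alone and dexamethasone. Values are mean ± SD of three independent experiments.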
On the technique in general: Griess reagent forms a coloured azo dye with nitrite.

The subject of data set [2] is RAW264.7. The experiment in a line: Inhibition of LPS-induced nitric oxide production in mouse RAW264.7 cells after 24 hrs by Griess assay relative to vehicle-treated control. The class given is functional, cell-based. The note with it: RAW264.7, 24 h. Summed up: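 RAW 264.7 cells were seeded at 5×10^5 cells/mL. After 3 h they were pretreated with compound at a series of concentrations chosen from the screening results, then stimulated 24 h with 1 µg/mL LPS. Nitrite in the supernatant was read by the Griess reaction. IC50 came from the dose-dependent inhibition. Dexamethasone was the positive control.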

Data set [3] relates to RAW264.7. As to the kind of experiment: Cytotoxicity against mouse RAW264.7 cells at 30 uM by MTT assay relative to control. The class given is cell-based. The note with it: raw264.7, 30 µM. (Tetrazolium assays rely on reduction of a dye to a coloured formazan, in cell work by metabolically active cells.)

Regarding `C[C@@]12CCC[C@@](C)(C(=O)O)[C@H]1C[C@H](O)[C@@]13C[C@@H](CC[C@@H]21)[C@@](O)(CO)C3`, in data set [1], the inhibition at 30 µM worked out at 90%. This compound showed an IC50 in data set [2] of 0.39 µM. Moreover, the Activity result in data set [3] is reported as “Non-toxic”.
In data set [2], `C[C@@]12CCC[C@@](C)(C(=O)O[C@@H]3O[C@H](CO)[C@@H](O)[C@H](O)[C@H]3O)[C@H]1C[C@H](O)[C@@]13C[C@@H](CC[C@@H]21)[C@@H](CO)C3` registered an IC50 of over 30 µM. The Activity result in data set [3] was “Non-toxic”.
`C[C@@]12CCC[C@@](C)(C(=O)O[C@@H]3O[C@H](CO)[C@@H](O)[C@H](O)[C@H]3O)[C@H]1C[C@H](O)[C@]13C=C(CO)[C@H](CC[C@@H]21)C3` registered an inhibition at 30 µM in data set [1] of 90%. For the same compound, inhibition in data set [2] was half-maximal at 0.01 µM (IC50). The Activity result in data set [3] was “Non-toxic”.
Turning to `C[C@@]12CCC[C@@](C)(C(=O)O[C@@H]3O[C@H](CO)[C@@H](O)[C@H](O)[C@H]3O)[C@H]1CC[C@@]13C[C@@H](CC[C@H]12)[C@@](O)(CO)C3`, the IC50 in data set [2] is over 30 µM. For the same compound, in data set [3], the Activity entry was “Non-toxic”.
As to `CC1(C)CCC[C@]2(C)[C@@H]1CC[C@@]13C[C@@H](CC[C@H]12)[C@@](O)(CO)C3`, the inhibition at 30 µM in data set [1] amounted to 70.4%. In data set [2], this compound gave an IC50 of 17.1 µM. Moreover, in data set [3], the Activity result is given as “Non-toxic”.
In turn, `CC1(C)CCC[C@]2(C)[C@@H]1CC[C@@]13C[C@@H](CC[C@H]12)[C@](O)(CO)C3` returned an inhibition at 30 µM in data set [1] of 70.4%. The same compound came in with a 50% inhibitory concentration (IC50) in data set [2] of 6.2 µM. The Activity result in data set [3] was “Non-toxic”.
For the compound `C[C@@]12CCC[C@@](C)(C(=O)O)[C@H]1CC[C@@]13C[C@@H](CC[C@H]12)[C@](O)(CO)C3`, the inhibition at 30 µM in data set [1] was determined as 70.4%. In addition, in data set [2], the IC50 amounted to 14.3 µM. The Activity result in data set [3] was “Non-toxic”.
With `C[C@@]12CCC[C@@](C)(C=O)[C@H]1CC[C@@]13C[C@@H](CC[C@H]12)[C@](O)(CO)C3`, in data set [1], the inhibition at 30 µM was 90%. In data set [2], this compound displayed an IC50 of 0.32 µM. In data set [3], the Activity entry is recorded as “Non-toxic”.
